H9c2 protect – modulators protecting cardiomyocytes from myocardial damage; H9c2 cardiomyocytes, H2O2 injury protection, ATPLite, 2 h; protection from H2O2 cell death, % at 20 µM; actives 0.63% (n = 360,000); AID 588492;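 active = compounds giving at least 50% protection of heart cells from peroxide-induced death in the single-dose screen, raw or plate-pattern-corrected value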;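 note: 0% = DMSO wells with peroxide and 100% = DMSO wells without peroxide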
Myeloid diff 2 – promotes myeloid progenitor differentiation; ER-HoxA9 myeloid progenitors, lysozyme-GFP differentiation, flow cytometry; calls only at 10 µM; actives 1% (n = 360,000); AID 624256;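 active = normalized GFP-positive differentiation at or above the plate's own cutoff, the solvent-only control mean plus 3 SD; inconclusive = no clear call, values can overlap the other calls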;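 note: cells exposed to compound for four days before flow analysis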
SENP1 FRET inh – SENP1 (human) catalytic domain inhibition | Q9P0U3 | recombinant SENP1 catalytic domain, CyPet-SUMO1-YPet FRET cleavage | inhibition, % at 10 µM | actives 0.21% (n = 360,000) | AID 624204;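 active = inhibition at least 30% at 10 µM, raw YFP signal under a set limit, fluorescence ratio 0.5 to 1.5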;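 note: 0% = enzyme with DMSO and 100% = no enzyme wells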
Target sequence (Q9P0U3 419-644 limits assumed): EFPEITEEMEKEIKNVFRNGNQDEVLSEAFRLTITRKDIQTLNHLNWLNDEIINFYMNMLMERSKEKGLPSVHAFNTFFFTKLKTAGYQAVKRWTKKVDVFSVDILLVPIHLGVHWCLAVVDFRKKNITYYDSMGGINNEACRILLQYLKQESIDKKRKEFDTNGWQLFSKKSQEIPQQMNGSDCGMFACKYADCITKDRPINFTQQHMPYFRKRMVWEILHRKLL
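Controls: no-enzyme wells low, DMSO-plus-enzyme wells high control. Test system: human recombinant His6-tagged SENP1 catalytic domain enzyme. Reagent: SFCypet-SUMO1-SFYpet FRET protein substrate, 25 nM final. Doses: one dose per compound, 10 µM, 0.5% DMSO. Detection: FRET, CFP and YFP emission. Timing: 50 min reaction at room temperature.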
HNF4A DNA FP – change in binding of human HNF4 alpha to DNA | P41235 | HNF4a-FITC DNA binding, fluorescence polarization, 1 h | activity change, % at 10 µM | actives 0.3% (n = 360,000); in the data active = activity change above about 30%, passing the limit was not always enough
Target sequence (P41235 whole entry, looked up): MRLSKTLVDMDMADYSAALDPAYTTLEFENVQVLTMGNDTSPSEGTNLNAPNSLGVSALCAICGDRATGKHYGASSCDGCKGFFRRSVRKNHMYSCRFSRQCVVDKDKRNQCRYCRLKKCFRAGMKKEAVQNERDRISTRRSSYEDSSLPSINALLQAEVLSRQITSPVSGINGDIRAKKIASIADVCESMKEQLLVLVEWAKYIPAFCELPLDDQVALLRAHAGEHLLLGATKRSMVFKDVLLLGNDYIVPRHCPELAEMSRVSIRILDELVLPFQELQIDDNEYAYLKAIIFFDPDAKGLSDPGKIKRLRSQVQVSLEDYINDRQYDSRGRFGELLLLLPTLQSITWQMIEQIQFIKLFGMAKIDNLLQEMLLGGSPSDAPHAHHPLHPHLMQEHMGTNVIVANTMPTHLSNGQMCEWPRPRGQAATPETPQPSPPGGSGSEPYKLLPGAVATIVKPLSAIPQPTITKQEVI
Pemphigus Ab inh – blocks pemphigus antibody binding to human desmoglein-3 | P32926 | actives 0.48% (n = 310,000) | binding (percent of control), % at 10 µM | AID 588358 | DSG3-coupled beads, scFv-anti-DSG3-GFP binding, flow cytometry; hits give low values;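 active = binding more than 3 SD below its plate's average and above zero; inconclusive = below that plate limit but binding exactly zero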;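 note: hits lower antibody fragment binding to DSG3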
Granule exo inh – blocks lytic granule exocytosis. TALL-104 LAMP-1 surface exposure, flow cytometry; cells stimulated with thapsigargin and PMA. inhibition, % at 10 µM. actives 0.66% (n = 360,000). AID 651702;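 active = inhibition above about 55%, limit read from the data; inconclusive = no clear call, values can overlap the other calls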
Numbers without * were called inactive; i = inactive; ? = inconclusive; . = not tested or not shown; + = active, no number; ! = not active in a repeat. Most compounds without a hit are left out; they make up all but 3% or so of the library.

SMILES | H9c2 protect | Myeloid diff 2 | SENP1 FRET inh | HNF4A DNA FP | Pemphigus Ab inh | Granule exo inh
COc1ccc(C(=O)Nc2sc3c(c2C#N)CCN(C(C)=O)C3)cc1 | 0.6 | i | -27.7 | 17.0 | 90.2 | 2.5
COc1ccc(-n2cc(CNCCCn3ccnc3)c(-c3cccc(F)c3)n2)cc1 | 15.4 | i | -1.1 | 0.8 | 106.7 | 24.0
CC(=O)c1cccc(OCC(=O)N2CCN(c3ccc(C(F)(F)F)cn3)CC2)c1 | -14.9 | i | -0.8 | -0.4 | 101.2 | 1.5
C/C(=N/NC(=O)c1cccs1)c1ccc(N2CCOCC2)cc1 | -1.4 | i | 1.8 | 2.9 | 95.3 | -0.1
N#C/C(=C\Nc1ccccc1O)c1nc2ccccc2o1 | -24.3 | i | 0.0 | 1.2 | 84.4 | 86.4*
CNS(=O)(=O)c1ccc2nc(NC(=O)/C=C/c3ccco3)sc2c1 | 64.4* | i | -42.7 | 16.0 | 105.8 | -0.2
CC(=O)NCCNc1nc2c(-c3ccccc3)nnn2c2ccccc12 | 55.3* | i | -61.3 | 3.6 | 97.5 | 6.4
CCOC(=O)C(C)CC(C)C(=O)N1CCOCCOCCN(C(=O)C(C)CC(C)C(=O)OCC)CCOCC1 (centres undefined) | -2.9 | i | 2.1 | 0.3 | . | 0.0
Cc1ccc(N(C(=O)CNC(=O)c2ccco2)C(C(=O)NC2CCCC2)c2ccncc2)cc1F (centres undefined) | 5.7 | i | 2.4 | -0.3 | . | -6.3
COc1ccc(OC)c(Nc2nc(NCCO)c3ccccc3n2)c1 | 13.9 | i | -0.4 | -2.7 | 113.1 | 5.0
COc1cc2c(c(OC)c1O)C(=O)CO2 | 1.2 | i | -2.1 | -1.7 | 91.0 | 7.8
OC(CN1C2=NCCN2c2ccccc21)c1ccc(Br)cc1 (centres undefined) | 12.0 | + | 2.9 | 2.3 | 99.9 | 0.7
COc1ccc(C2CC(c3cccs3)=NN2C(=O)CSc2nc(=O)n3cc(C)ccc3n2)cc1 (centres undefined) | 9.1 | i | -11.0 | 1.5 | 97.6 | -0.1
COc1ccc(Br)cc1C(=O)Nc1ccccc1N1CCCC1 | -10.3 | i | 1.4 | 1.3 | 100.5 | 2.6
Cc1ccc(S(=O)(=O)N2CCN(CC3CC4C=CC3C4)CC2)cc1 (centres undefined) | -0.6 | i | -0.9 | 5.5 | 93.8 | -7.2
O=C1c2cccc3c(N4CCCCC4)ccc(c23)C(=O)N1c1ccccn1 | 3.3 | i | 5.7 | -2.2 | 104.5 | -3.0
CC(=O)NCCc1ccc(O)cc1 | 5.4 | i | 2.0 | -2.4 | 105.8 | -3.7
CCOC(=O)C1=C(C)NC(C)=C(C(=O)OCC)C1C(=O)OCC(=O)NC1CCCCC1 | 83.3* | i | -7.8 | -2.6 | 94.5 | 7.0
Cc1ccc(SCC(=O)NC2CCCCCC2)cc1 | -1.9 | i | 0.7 | -2.5 | . | -0.3
Cc1nn(C)c(C(=O)NN)c1Cl | 1.3 | i | 2.0 | 5.5 | 105.3 | -1.5
CCN(CC)c1ccc(/C=C2/C(=O)c3ccc(C(=O)O)cc3C2=O)cc1 | -14.5 | i | 67.1 | 82.2* | . | 3.1
CCCCCCCCSC1=CC(=O)C(OC)=C(OC)C1=O | -26.7 | . | 0.8 | -0.7 | 99.0 | 113.8*
COc1cc(NCCCn2cnc(C(=O)Nc3ccc(C)c(C)c3)n2)cc(OC)c1OC | -4.1 | i | 0.5 | 3.6 | 92.7 | 0.7
O=C(COC(=O)c1ccc([N+](=O)[O-])o1)Nc1ccc(N2CCOCC2)cc1 | 51.9* | i | 1.4 | -2.0 | . | -7.1
COc1cccc(OCc2cc(C(=O)N3CCC(c4ccncc4)CC3)no2)c1 | -15.3 | + | 4.4 | 3.2 | 97.0 | 34.8
SMILES | H9c2 protect | Myeloid diff 2 | SENP1 FRET inh | HNF4A DNA FP | Pemphigus Ab inh | Granule exo inh
CCc1ccc(C(=O)OCC(=O)N(CCOC)c2c(N)n(Cc3ccccc3)c(=O)[nH]c2=O)cc1 | -0.1 | i | 1.9 | 0.3 | 100.4 | 3.1
COc1ccc(NC(=O)CSc2nc(O)cc(=O)n2-c2ccc(OC)cc2)cc1 | 5.0 | + | -0.1 | -1.0 | . | -5.2
COc1ccc(C(=O)NC(=S)NCc2ccco2)cc1Br | -2.1 | ? | -1.2 | -1.1 | . | 17.6
C/C(N)=C(/C#N)C(=O)CSc1nnc(-c2ccc(OC(F)F)cc2)o1 | -0.6 | i | -2.9 | -1.3 | 79.6*! | 4.4
CCN(Cc1ccccc1)C(=O)c1cc2c(=O)oc3ccc(C)cc3c2s1 | 97.4* | i | -0.1 | -1.6 | 102.8 | 2.7
COc1ccc(OC)c(CN2CCN(C(=O)c3ccco3)CC2)c1 | 9.2 | i | 0.7 | 0.1 | 102.7 | 6.3
COc1ccc(-c2ccc(-c3noc(-c4ccccc4OC)n3)c(OC)n2)cc1 | -1.9 | i | 6.2 | 43.5* | 103.3 | -3.0
COc1cc(NC(=O)CCS(=O)(=O)c2ccc3c(c2)n(C)c(=O)c(=O)n3C)cc(OC)c1 | -3.1 | i | 2.0 | 2.1 | 114.5 | -3.2
Cc1c(Cl)cccc1NC(=S)N(Cc1cccnc1)Cc1ccccc1Cl | 1.8 | i | -2.0 | -0.4 | 117.0 | 4.5
c1ccc(N=C2SCCCS2)cc1 | 6.0 | i | -1.0 | 1.0 | 103.3 | -0.3
COc1ccc(-c2ccc(-c3noc(-c4ccccc4C)n3)c(OC)n2)cc1 | 2.7 | i | -24.1 | 10.6 | 94.0 | -0.2
N#Cc1c(-c2ccccc2)nc2n1CCS2 | -6.8 | i | -0.4 | 4.7 | 98.9 | -3.3
O=C(O)c1cc(N2N=C(C(F)(F)F)/C(=C/C=C/c3ccco3)C2=O)ccc1Cl | 0.6 | i | 32.8* | -62.8 | 70.5 | 5.4
COc1ccc2c(c1)c(C(C)=O)c(C)n2CCc1ccccc1 | -19.0 | i | 1.1 | 2.7 | 92.7 | 17.1
CN1CCN(c2ccccc2NC(=O)c2ccc([N+](=O)[O-])o2)CC1 | -7.4 | . | -1.9 | -1.4 | 102.1 | 0.8
COc1cc(/C=C(\C#N)C(=O)Nc2ccccc2)ccc1OCCN1CCOCC1 | 53.5* | i | -4.1 | 4.4 | 101.2 | 3.3
O=C(Nc1ccc(Nc2ccccc2)cc1)c1ccc(Br)cc1 | -6.5 | i | -0.5 | -1.7 | 95.0* | 12.1
O=C(CCNS(=O)(=O)c1ccc(Br)cc1)NCC(c1cccs1)N1CCOCC1 (centres undefined) | 5.4 | i | 2.9 | -2.1 | 96.7 | -7.7
COc1ccc2c(c1)CC/C(=C/c1ccncc1)C2=O | -11.4 | + | 3.2 | 0.3 | 118.7 | -3.1
Cc1noc(/C=C/c2ccco2)c1S(=O)(=O)N1CCC(C(=O)N2c3ccccc3CC2C)CC1 (centres undefined) | 2.7 | i | 14.6 | 44.4* | 94.0 | 20.5
O=C(O)CCCNc1ccc(S(=O)(=O)N2CCCCC2)cc1 | 9.9 | i | 0.9 | 1.4 | 94.7 | 0.7
CCCc1nn(-c2cc(Cl)ccc2OC)c2c1C(=O)CCC2 | -5.6 | i | 0.2 | 0.0 | 102.6 | 2.3
COc1ccc(-c2sc3cc4c(cc3c2-c2ccc(OCCN3CCCCC3)cc2)OCO4)cc1 | -20.8 | + | 1.5 | 2.8 | 110.1 | 36.6
